Measured values as given in ChEMBL document CHEMBL1134765, “Synthesis of 4-alkoxy-2-phenylquinoline derivatives as potent antiplatelet agents” (Bioorg Med Chem Lett, 2001).
Each block holds one compound with its values, some of them ahead of it.

Key:
Format in all cases: functional
Homo sapiens [1] = species on record: Homo sapiens; test: In vitro inhibitory activity on platelet aggregation induced by arachidonic acid (AA)
In short: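 Platelets were preincubated 1 min at 37 °C with test sample or 0.5% DMSO. Aggregation was then triggered with arachidonic acid 100. Aspirin and indomethacin served as positive controls.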

Homo sapiens [2] = species on record: Homo sapiens; test: Potent antiplatelet activity was evaluated
Homo sapiens [3] = species on record: Homo sapiens; test: In vitro inhibitory activity of compound 0.2 (ug/ml) on platelet aggregation induced by collagen
In short: (§1)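 Platelets were preincubated with test sample or 0.5% DMSO vehicle at 37 °C for 1 min. Aggregation was then triggered by one inducer: thrombin 0.1 U/mL, arachidonic acid 100, collagen 10, or PAF 2 ng/mL. Read-out was percent aggregation, reported as mean±SE with n=3–6.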

Homo sapiens [4] = species on record: Homo sapiens; test: In vitro inhibitory activity of compound 0.2 (ug/ml) on platelet aggregation induced by AA; in short: as §1
Homo sapiens [5] = species on record: Homo sapiens; test: In vitro inhibitory activity of compound 1 (ug/ml) on platelet aggregation induced by collagen; in short: as §1
Homo sapiens [6] = species on record: Homo sapiens; test: In vitro inhibitory activity of control on platelet aggregation induced by thrombin; in short: as §1
Homo sapiens [7] = species on record: Homo sapiens; test: In vitro inhibitory activity of compound 100 (ug/ml) on platelet aggregation induced by collagen; in short: as §1
Homo sapiens [8] = species on record: Homo sapiens; test: In vitro inhibitory activity of control on platelet aggregation induced by AA; in short: as §1
Homo sapiens [9] = species on record: Homo sapiens; test: In vitro inhibitory activity of compound 10 (ug/ml) on platelet aggregation induced by collagen; in short: as §1
Homo sapiens [10] = species on record: Homo sapiens; test: In vitro inhibitory activity of compound 0.5 (ug/ml) on platelet aggregation induced by collagen; in short: as §1
Homo sapiens [11] = species on record: Homo sapiens; test: In vitro inhibitory activity of compound 5 (ug/ml) on platelet aggregation induced by AA; in short: as §1
Homo sapiens [12] = species on record: Homo sapiens; test: In vitro inhibitory activity of compound 2 (ug/ml) on platelet aggregation induced by AA; in short: as §1
Homo sapiens [13] = species on record: Homo sapiens; test: In vitro inhibitory activity of compound 100 (ug/ml) on platelet aggregation induced by AA; in short: as §1
Homo sapiens [14] = species on record: Homo sapiens; test: In vitro inhibitory activity of compound 1 (ug/ml) on platelet aggregation induced by AA; in short: as §1
Homo sapiens [15] = species on record: Homo sapiens; test: In vitro inhibitory activity of compound 0.5 (ug/ml) on platelet aggregation induced by AA; in short: as §1
Homo sapiens [16] = species on record: Homo sapiens; test: In vitro inhibitory activity of compound 2 (ug/ml) on platelet aggregation induced by collagen; in short: as §1
Homo sapiens [17] = species on record: Homo sapiens; test: In vitro inhibitory activity of compound 5 (ug/ml) on platelet aggregation induced by collagen; in short: as §1
Homo sapiens [18] = species on record: Homo sapiens; test: In vitro inhibitory activity of compound on platelet aggregation induced by collagen; in short: as §1
Homo sapiens [19] = species on record: Homo sapiens; test: In vitro inhibitory activity of compound 100 (ug/ml) on platelet aggregation induced by thrombin; in short: as §1
Homo sapiens [20] = species on record: Homo sapiens; test: In vitro inhibitory activity of control on platelet aggregation induced by collagen; in short: as §1
Homo sapiens [21] = species on record: Homo sapiens; test: In vitro inhibitory activity of compound 100 (ug/ml) on platelet aggregation induced by PAF; in short: as §1
Homo sapiens [22] = species on record: Homo sapiens; test: In vitro inhibitory activity of compound 0.1 (ug/ml) on platelet aggregation induced by collagen; in short: as §1
Homo sapiens [23] = species on record: Homo sapiens; test: In vitro inhibitory activity of control on platelet aggregation induced by PAF; in short: as §1
Homo sapiens [24] = species on record: Homo sapiens; test: In vitro inhibitory activity of compound 50 (ug/ml) on platelet aggregation induced by PAF; in short: as §1
Homo sapiens [25] = species on record: Homo sapiens; test: In vitro inhibitory activity of compound 0.1 (ug/ml) on platelet aggregation induced by AA; in short: as §1
Homo sapiens [26] = species on record: Homo sapiens; test: In vitro inhibitory activity of compound 20 (ug/ml) on platelet aggregation induced by PAF; in short: as §1

SMILES: CCOC(=O)COc1cc(-c2ccccc2)nc2cccc(CC)c12
- IC50 (Homo sapiens [1]): 780 nM

SMILES: CCc1cccc2c1c(=O)cc(-c1ccccc1)n2C
- IC50 (Homo sapiens [1]): 30000 nM

SMILES: CCc1cccc2nc(-c3ccccc3)cc(O)c12
- IC50 (Homo sapiens [2]): 150 nM

SMILES: O=C(O)COc1cc(-c2ccccc2)nc2ccccc12
- IC50 (Homo sapiens [1]): 35600 nM

SMILES: CCOC(=O)COc1cc(-c2ccccc2)nc2ccccc12
- IC50 (Homo sapiens [1]): 13900 nM

SMILES: CCOc1cc(-c2ccccc2)nc2cccc(CC)c12
- IC50 (Homo sapiens [1]): 140 nM

SMILES: CC(=O)Oc1ccccc1C(=O)O [ASPIRIN]
- IC50 (Homo sapiens [1]): 20000 nM

SMILES: CCNC(=O)COc1cc(-c2ccccc2)nc2cccc(CC)c12
- IC50 (Homo sapiens [1]): 600 nM

Second part, led by results:

- IC50 (Homo sapiens [1]): 530 nM
SMILES: CCOC(=O)CCCCOc1cc(-c2ccccc2)nc2cccc(CC)c12

- IC50 (Homo sapiens [1]): 1540 nM
SMILES: CCOC(=O)CCCOc1cc(-c2ccccc2)nc2cccc(CC)c12

- IC50 (Homo sapiens [1]): 80 nM
SMILES: CCc1cccc2nc(-c3ccccc3)cc(OC)c12

- IC50 (Homo sapiens [1]): 250 nM
SMILES: COc1ccc2c(c1)c(CC(=O)O)c(C)n2C(=O)c1ccc(Cl)cc1 [INDOMETHACIN]

- IC50 (Homo sapiens [1]): 3970 nM
SMILES: CCOc1cc(-c2ccccc2)nc2cc(CC)ccc12

- IC50 (Homo sapiens [1]): 2010 nM
- IC50 (Homo sapiens [18]): 3610 nM
SMILES: CCOc1cc(-c2ccccc2)nc2ccccc12
- Aggregation (Homo sapiens [3]): 78.5%
- Aggregation (Homo sapiens [4]): 86.4%
- Aggregation (Homo sapiens [5]): 36.3%
- Aggregation (Homo sapiens [6]): 92.5%
- Aggregation (Homo sapiens [7]): 0%
- Aggregation (Homo sapiens [8]): 90.9%
- Aggregation (Homo sapiens [9]): 5.9%
- Aggregation (Homo sapiens [10]): 43.5%
- Aggregation (Homo sapiens [11]): 0%
- Aggregation (Homo sapiens [12]): 1.7%
- Aggregation (Homo sapiens [13]): 0%
- Aggregation (Homo sapiens [14]): 4.3%
- Aggregation (Homo sapiens [15]): 23.1%
- Aggregation (Homo sapiens [16]): 28.4%
- Aggregation (Homo sapiens [17]): 15.9%
- Aggregation (Homo sapiens [19]): 80%
- Aggregation (Homo sapiens [20]): 89.2%
- Aggregation (Homo sapiens [21]): 63.8%
- Aggregation (Homo sapiens [22]): 85.9%
- Aggregation (Homo sapiens [23]): 92%

- IC50 (Homo sapiens [1]): 2130 nM
- IC50 (Homo sapiens [18]): 1700 nM
SMILES: COc1cc(-c2ccccc2)nc2ccccc12
- Aggregation (Homo sapiens [4]): 86%
- Aggregation (Homo sapiens [5]): 18.5%
- Aggregation (Homo sapiens [6]): 92.5%
- Aggregation (Homo sapiens [7]): 0%
- Aggregation (Homo sapiens [8]): 90.9%
- Aggregation (Homo sapiens [24]): 65.8%
- Aggregation (Homo sapiens [12]): 0%
- Aggregation (Homo sapiens [13]): 0%
- Aggregation (Homo sapiens [14]): 9.3%
- Aggregation (Homo sapiens [15]): 53.4%
- Aggregation (Homo sapiens [16]): 9.4%
- Aggregation (Homo sapiens [17]): 0%
- Aggregation (Homo sapiens [25]): 90.8%
- Aggregation (Homo sapiens [19]): 56.8%
- Aggregation (Homo sapiens [20]): 89.2%
- Aggregation (Homo sapiens [21]): 0%
- Aggregation (Homo sapiens [26]): 87.2%
- Aggregation (Homo sapiens [23]): 92%

- IC50 (Homo sapiens [1]): 1880 nM
SMILES: CCc1cccc2nc(-c3ccccc3)cc(OCC(=O)NC)c12
